The source made the active and inactive calls.
Experiments:
Assay type in all cases: functional, organism-based
Rattus norvegicus [1] = assay: Reduction in proliferating cell nuclear antigen expression in prostate tissue in BPH-induced Sprague-Dawley rat model at 5 mg/kg, po daily for 4 weeks by Western blot analysis
Rattus norvegicus [2] = assay: Reduction in prostate weight in BPH-induced Sprague-Dawley rat model at 5 mg/kg, po daily for 4 weeks in presence testosterone propionate of 10 mg/kg, intramuscular injection for 4 weeks; details: Prostate gland
Rattus norvegicus [3] = assay: Reduction in thickness of epithelium tissue in prostate tissue in BPH-induced Sprague-Dawley rat model at 1 mg/kg, ip daily for 4 weeks by Hematoxylin and eosin staining based microscopy; details: Prostate gland
Summary of the method: (§1)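 Prostates fixed in 4% buffered formalin, paraffin embedded, cut at 4 μm, stained with H&E and imaged at original magnification 40×. Epithelial thickness measured by pathologists. Rats received testosterone propionate 10 mg/kg im daily for 4 weeks with daily treatment; n = 6 per group.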

Rattus norvegicus [4] = assay: Reduction in COX2 expression in prostate tissue in BPH-induced Sprague-Dawley rat model at 1 mg/kg, ip daily for 4 weeks by Western blot analysis; details: Prostate gland
Summary of the method: (§2)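 Prostate homogenized in lysis buffer, 30 μg protein run on SDS-PAGE, PVDF blot, antibody probing, ECL detection, β-actin internal control, densitometry. Mean ± SEM, n = 6 rats/group; one-way ANOVA with Dunnett's test.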

Rattus norvegicus [5] = assay: Reduction in iNOS expression in prostate tissue in BPH-induced Sprague-Dawley rat model at 1 mg/kg, ip daily for 4 weeks by Western blot analysis; details: Prostate gland
Rattus norvegicus [6] = assay: Reduction in Bcl2 to Bax ratio in prostate tissue in BPH-induced Sprague-Dawley rat model at 1 mg/kg, ip daily for 4 weeks by Western blot analysis; details: Prostate gland
Summary of the method: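 Male Sprague-Dawley rats, BPH induced by daily im testosterone propionate 10 mg/kg for 4 weeks with daily dosing. Prostate lysate (30 μg protein) Western blotted; Bax and Bcl-2 band densities normalized to β-actin and expressed as Bax/Bcl-2 ratio. Mean ± SEM, n = 6 rats/group.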

Rattus norvegicus [7] = assay: Reduction in procaspase 3 expression in prostate tissue in BPH-induced Sprague-Dawley rat model at 1 mg/kg, ip daily for 4 weeks by Western blot analysis; details: Prostate gland; summary of the method: as §2
Rattus norvegicus [8] = assay: Reduction in PARP1 expression in prostate tissue in BPH-induced Sprague-Dawley rat model at 1 mg/kg, ip daily for 4 weeks by Western blot analysis; details: Prostate gland; summary of the method: as §2
Rattus norvegicus [9] = assay: Reduction in 5alpha-reductase mRNA level in prostate tissue in BPH-induced Sprague-Dawley rat model at 1 mg/kg, ip daily for 4 weeks by quantitative real-time PCR analysis; details: Prostate gland
Summary of the method: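 Prostate tissue 5α-reductase 2 mRNA quantified by real-time PCR in male Sprague-Dawley rats given testosterone propionate 10 mg/kg im daily for 4 weeks plus daily treatment; mean ± SEM, n = 6 rats/group.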

Rattus norvegicus [10] = assay: Reduction in prostate cell proliferation and gland development in BPH-induced Sprague-Dawley rat model at 1 mg/kg, ip daily for 4 weeks by Hematoxylin and eosin staining based microscopy; summary of the method: as §1
Rattus norvegicus [11] = assay: Reduction in Bcl2 expression in prostate tissue in BPH-induced Sprague-Dawley rat model at 1 mg/kg, ip daily for 4 weeks by Western blot analysis; details: Prostate gland
Rattus norvegicus [12] = assay: Reduction in proliferating cell nuclear antigen in prostate tissue expression in BPH-induced Sprague-Dawley rat model at 1 mg/kg, ip daily for 4 weeks by Western blot analysis; summary of the method: as §2
Rattus norvegicus [13] = assay: Increase in Bax expression in prostate tissue in BPH-induced Sprague-Dawley rat model at 1 mg/kg, ip daily for 4 weeks by Western blot analysis; details: Prostate gland; summary of the method: as §2
Rattus norvegicus [14] = assay: Reduction in Bcl-xL expression in prostate tissue in BPH-induced Sprague-Dawley rat model at 1 mg/kg, ip daily for 4 weeks by Western blot analysis; details: Prostate gland; summary of the method: as §2
Rattus norvegicus [15] = assay: Reduction in prostate weight in BPH-induced Sprague-Dawley rat model at 1 mg/kg, ip daily for 4 weeks in presence testosterone propionate of 10 mg/kg, intramuscular injection for 4 weeks; details: Prostate gland

Measured: inhibition

CC(C)(C)NC(=O)[C@H]1CC[C@H]2[C@@H]3CC[C@H]4NC(=O)C=C[C@]4(C)[C@H]3CC[C@]12C
active: Rattus norvegicus [1] | Rattus norvegicus [2]

Oc1ccc(/C=C/c2cc(O)cc(O)c2)cc1
not listed: Rattus norvegicus [1] | Rattus norvegicus [2]
active: all other assays above
